For 16 compounds, Activity and Ki results are on record in ChEMBL document CHEMBL1154760, “Optimization of a pipemidic acid autotaxin inhibitor” (J Med Chem, 2010).

Assay [1] concerns the target T1, Glycerophosphocholine cholinephosphodiesterase ENPP6 (Homo sapiens) (UniProt Q6UWR7).
T1 sequence (whole entry): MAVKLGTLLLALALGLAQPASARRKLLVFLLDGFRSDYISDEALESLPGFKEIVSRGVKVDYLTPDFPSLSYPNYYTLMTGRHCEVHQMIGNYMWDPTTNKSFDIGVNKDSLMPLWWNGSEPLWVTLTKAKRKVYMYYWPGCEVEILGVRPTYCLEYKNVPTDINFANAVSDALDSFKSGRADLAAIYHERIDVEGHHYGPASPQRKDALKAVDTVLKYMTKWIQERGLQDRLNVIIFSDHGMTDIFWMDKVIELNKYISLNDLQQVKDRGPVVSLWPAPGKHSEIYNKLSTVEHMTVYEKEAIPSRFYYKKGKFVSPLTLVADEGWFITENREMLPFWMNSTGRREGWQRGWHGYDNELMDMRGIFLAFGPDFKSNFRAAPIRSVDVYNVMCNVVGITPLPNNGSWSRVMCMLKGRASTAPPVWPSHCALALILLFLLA
Kind of assay: Inhibition of NPP6 expressed in HEK293 cells assessed as para-nitrophenylphosphoryl choline hydrolysis. The class given is cell-based. An outline of the steps: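 NPP6 from conditioned medium of HEK293 cells transiently transfected with human NPP6. Inhibitor at 10 μM in 1% DMSO. Substrate pNPPC at 10 mM in 100 mM Tris-HCl pH 9.0 with 500 mM NaCl and 0.05% Triton X-100, 37 °C. Absorbance read at 1 h, normalized to vehicle after cell-free-medium blank. Mean ± SD of ≥3 wells.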

Assay [2] deals with T2, Ectonucleotide pyrophosphatase/phosphodiesterase family member 7 (Homo sapiens) (UniProt Q6UWV6).
T2 sequence (whole entry): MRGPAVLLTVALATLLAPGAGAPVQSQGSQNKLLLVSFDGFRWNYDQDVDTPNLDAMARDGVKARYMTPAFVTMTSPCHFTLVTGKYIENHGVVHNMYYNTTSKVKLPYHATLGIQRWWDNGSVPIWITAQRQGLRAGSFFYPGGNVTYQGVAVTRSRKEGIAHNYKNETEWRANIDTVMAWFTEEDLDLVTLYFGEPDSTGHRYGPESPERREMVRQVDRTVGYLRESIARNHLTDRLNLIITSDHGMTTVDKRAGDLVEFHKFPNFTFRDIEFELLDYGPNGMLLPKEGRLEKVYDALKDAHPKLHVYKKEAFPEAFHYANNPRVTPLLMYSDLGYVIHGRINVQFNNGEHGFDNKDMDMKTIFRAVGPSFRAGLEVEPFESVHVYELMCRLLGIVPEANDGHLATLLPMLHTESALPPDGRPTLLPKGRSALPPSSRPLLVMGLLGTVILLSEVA
Put plainly: Inhibition of NPP7 expressed in HEK293 cells assessed as para-nitrophenylphosphoryl choline hydrolysis. The class given is cell-based. The method, boiled down: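 NPP7 from concentrated conditioned medium of transfected HEK293 cells (human NPP7). Inhibitor at 10 μM in 1% DMSO. Substrate pNPPC at […] in 50 mM Tris-HCl pH 8.5 with 150 mM NaCl and 10 mM taurocholic acid, no EDTA, 37 °C. Absorbance taken at 1 h, vehicle-normalized after blank. Mean ± SD of ≥3 wells.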

Assay [3] concerns the target T3, Autotaxin (Homo sapiens, UniProt Q13822). Put plainly: Competitive inhibition of human autotaxin at free state isolated from MDA-MB-231 cells assessed as blockade of FS3 substrate hydrolysis by FRET assay. In kind it is cell-based.
Assay [4] has as its target T3, Autotaxin. Kind of assay: Noncompetitive type inhibition of human autotaxin at enzyme-substrate complex isolated from […] assessed as blockade of FS3 substrate hydrolysis by FRET assay. The method, boiled down: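 ATX source: ~10× concentrated serum-free conditioned medium from MDA-MB-435 cells, buffer-exchanged into 50 mM Tris pH 7.4 with 20% ethylene glycol. FS-3 300 nM–20 μM with three inhibitor levels, including zero. Buffer: 50 mM Tris pH 8.0, 140 mM NaCl, 5 mM KCl, 1 mM CaCl2/MgCl2, 30 μM stripped BSA. Run at 37 °C, ex485/em528. Ki′ from simultaneous nonlinear fit to four inhibition models; lowest residual error chosen.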

For assay [5], the target named is T3, Autotaxin. Put plainly: Noncompetitive type inhibition of human autotaxin at free state isolated from MDA-MB-231 cells assessed as blockade of FS3 substrate hydrolysis by FRET assay. In kind it is cell-based.

Active and inactive are the calls of the source. No cut-off for these calls is given here.

In the case of `CCn1cc(C(=O)O)c(=O)c2cnc(N3CCN(C(=S)Nc4cccc(I)c4)CC3)nc21`, the outcome in assay [1] and in assay [2] was inactive.

Consider `CCn1cc(C(=O)O)c(=O)c2cnc(N3CCN(C(=S)Nc4cccc(OC)c4)CC3)nc21`, for which the outcome in assay [1] and in assay [2] was inactive.

For orientation: Ki means the equilibrium dissociation constant of an inhibitor or competing ligand from its target. As to `CCn1cc(C(=O)O)c(=O)c2cnc(N3CCN(C(=S)Nc4ccc5nsnc5c4)CC3)nc21`, the inhibitory constant (Ki) in assay [3] worked out at 7.1 µM. The outcome in assay [1] and in assay [2] was inactive.

In the case of `CCn1cc(C(=O)O)c(=O)c2cnc(N3CCN(C(=S)Nc4ccc(C(F)(F)F)cc4)CC3)nc21`, the Ki in assay [4] and in assay [5] was 13.2 µM in each case. Also, the result in assay [1] and in assay [2] was inactive.

Turning to `CCn1cc(C(=O)O)c(=O)c2cnc(N3CCN(C(=S)Nc4cc(Cl)ccc4Cl)CC3)nc21`, the outcome in assay [1] and in assay [2] was inactive.

As to `CCn1cc(C(=O)O)c(=O)c2cnc(N3CCN(C(=S)Nc4cccc(C)c4)CC3)nc21`, in assay [3], the Ki came to 4.5 µM. Also, the result in assay [1] and in assay [2] was inactive.

As for `CCn1cc(C(=O)O)c(=O)c2cnc(N3CCN(C(=S)Nc4cc(C)cc(C)c4)CC3)nc21`, in assay [3], the Ki stood at 4.2 µM. In addition, the result in assay [1] and in assay [2] was inactive.

For `CCn1cc(C(=O)O)c(=O)c2cnc(N3CCN(C(=S)Nc4ccc(F)cc4)CC3)nc21`, the outcome in assay [1] and in assay [2] was inactive.

As to `CCn1cc(C(=O)O)c(=O)c2cnc(N3CCN(C(=S)Nc4cccc(Cl)c4)CC3)nc21`, the outcome in assay [1] and in assay [2] was inactive.

Regarding `CCn1cc(C(=O)O)c(=O)c2cnc(N3CCN(C(=S)Nc4ccc(C)cc4)CC3)nc21`, the result in assay [1] and in assay [2] was inactive.

As to `CCn1cc(C(=O)O)c(=O)c2cnc(N3CCN(C(=S)Nc4cc(C(F)(F)F)cc(C(F)(F)F)c4)CC3)nc21`, the Ki in assay [3] was 4 µM. The outcome in assay [1] and in assay [2] was inactive.

In the case of `CCn1cc(C(=O)O)c(=O)c2cnc(N3CCN(C(=S)Nc4ccc(I)cc4)CC3)nc21`, the outcome in assay [1] and in assay [2] was inactive.

For the compound `CCn1cc(C(=O)O)c(=O)c2cnc(N3CCN(C(=S)Nc4cccc(F)c4)CC3)nc21`, the result in assay [1] and in assay [2] was inactive.

`CCn1cc(C(=O)O)c(=O)c2cnc(N3CCN(C(=S)Nc4cccc(C(F)(F)F)c4)CC3)nc21`: the Ki in assay [3] came out at 0.7 µM. Further, the result in assay [1] and in assay [2] was inactive.

Turning to `CCn1cc(C(=O)O)c(=O)c2cnc(N3CCN(C(=S)Nc4ccc(Cl)cc4)CC3)nc21`, in assay [3], the Ki turned out to be 5.7 µM. In addition, the outcome in assay [1] and in assay [2] was inactive.

With `CCCCCCCCc1ccc(CCC(N)(CO)CCCP(=O)(O)O)cc1` (centres undefined), in assay [5], the Ki came to 0.2 µM.
